Laboratory results reported in paper PMC3653324 (Translational stroke research, 2012).

Key:
H4IIE cells [1] = assay: CeeTox membrane toxicity; conditions: 24 hr, α-GST leakage
H4IIE cells [2] = assay: CeeTox cell mass; conditions: 24 hr
8-Isoprostane (8-ISO) = assay: CeeTox lipid peroxidation measured as 8-isoprostane; conditions: H4IIE cells, 8-ISO score
H4IIE cells [3] = assay type: cell-based; conditions: 24 hr
H4IIE cells [4] = assay: CeeTox cellular ATP content; conditions: 24 hr
H4IIE cells [5] = assay: CeeTox analysis composite; assay type: cell-based, rat; conditions: H4IIE cells, 24 hr, range across CeeTox endpoints
[6] = tested on: Intracellular glutathione (GSH); assay: CeeTox intracellular glutathione; conditions: H4IIE cells
S. typhimurium TA989 = assay: Ames test for mutagenicity, frame-shift strain; assay type: cell-based; conditions: first TA98 column; for TA98+S9: with S9, up to 10 μM; for TA98−S9: without S9, up to 10 μM
CYP1A2 = biological target: T1, CYP1A2 (Homo sapiens, UniProt P05177); assay: Cloe Screen Cytochrome P450 Inhibition assay; assay type: in vitro ADME; conditions: for CYP1A2 inhibition classification: classified from IC50
T1 sequence (P05177 1-516): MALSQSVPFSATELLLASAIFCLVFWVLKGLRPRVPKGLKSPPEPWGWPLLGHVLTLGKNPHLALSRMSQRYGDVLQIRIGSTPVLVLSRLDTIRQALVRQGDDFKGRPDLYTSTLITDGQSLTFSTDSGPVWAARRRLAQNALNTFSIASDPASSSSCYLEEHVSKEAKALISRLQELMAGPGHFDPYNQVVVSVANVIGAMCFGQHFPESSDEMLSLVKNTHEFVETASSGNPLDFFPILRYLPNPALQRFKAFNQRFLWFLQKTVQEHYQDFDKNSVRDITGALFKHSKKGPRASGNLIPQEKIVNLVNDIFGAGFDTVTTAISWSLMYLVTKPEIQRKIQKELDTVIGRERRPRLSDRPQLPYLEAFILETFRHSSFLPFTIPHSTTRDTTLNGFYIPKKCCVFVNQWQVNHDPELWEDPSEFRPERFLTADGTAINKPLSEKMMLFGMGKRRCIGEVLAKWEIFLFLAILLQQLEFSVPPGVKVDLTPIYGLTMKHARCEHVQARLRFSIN

CYP2C19 = CYP2C19 (Homo sapiens, UniProt P33261); assay: Cloe Screen Cytochrome P450 Inhibition assay; assay type: in vitro ADME
Chain of CYP2C19 (P33261 whole entry): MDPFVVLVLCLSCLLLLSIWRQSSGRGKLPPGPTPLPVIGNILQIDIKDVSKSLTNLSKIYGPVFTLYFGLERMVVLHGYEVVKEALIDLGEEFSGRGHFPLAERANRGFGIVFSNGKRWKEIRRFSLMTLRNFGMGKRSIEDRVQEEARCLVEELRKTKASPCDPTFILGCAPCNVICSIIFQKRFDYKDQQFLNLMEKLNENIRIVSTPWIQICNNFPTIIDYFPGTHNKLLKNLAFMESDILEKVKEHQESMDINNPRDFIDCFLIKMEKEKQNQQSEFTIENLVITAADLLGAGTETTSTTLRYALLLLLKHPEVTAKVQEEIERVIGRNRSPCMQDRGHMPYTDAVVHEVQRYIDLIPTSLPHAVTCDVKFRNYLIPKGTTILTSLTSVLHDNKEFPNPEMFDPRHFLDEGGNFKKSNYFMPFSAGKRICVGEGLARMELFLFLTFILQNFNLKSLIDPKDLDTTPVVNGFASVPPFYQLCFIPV

P-glycoprotein (PgP) = assay: P-glycoprotein; assay type: cell-based, rat; conditions: H4IIE cells, MTT, 24 hr, single exposure concentration (20 or 50 μM), without CSA
CYP2D6 = CYP2D6 (Homo sapiens, UniProt P10635); assay: Cloe Screen Cytochrome P450 Inhibition assay; assay type: in vitro ADME
Chain of CYP2D6 (P10635 whole entry): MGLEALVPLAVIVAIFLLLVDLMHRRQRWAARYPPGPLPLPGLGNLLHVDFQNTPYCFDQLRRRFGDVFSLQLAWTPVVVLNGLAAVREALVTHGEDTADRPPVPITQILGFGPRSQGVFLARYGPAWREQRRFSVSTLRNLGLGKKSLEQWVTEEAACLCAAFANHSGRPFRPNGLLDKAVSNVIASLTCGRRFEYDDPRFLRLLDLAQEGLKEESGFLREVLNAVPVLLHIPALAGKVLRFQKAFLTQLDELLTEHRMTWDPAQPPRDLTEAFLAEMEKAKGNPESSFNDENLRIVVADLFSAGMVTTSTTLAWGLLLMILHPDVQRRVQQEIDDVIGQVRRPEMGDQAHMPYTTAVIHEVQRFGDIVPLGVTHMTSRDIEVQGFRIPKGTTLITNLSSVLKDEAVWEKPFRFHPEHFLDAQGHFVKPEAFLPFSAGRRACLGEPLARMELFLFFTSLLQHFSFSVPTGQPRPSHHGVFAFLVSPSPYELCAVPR
Procedure, shortened: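 Run blinded. […] Metabolite formation was monitored by LC-MS/MS. IC50 was calculated from the decrease in metabolite formation relative to vehicle control. Quinidine served as positive control inhibitor.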

CYP2C9 = CYP2C9 (Homo sapiens, UniProt P11712); assay: Cloe Screen Cytochrome P450 Inhibition assay; assay type: in vitro ADME
Chain of CYP2C9 (P11712 whole entry): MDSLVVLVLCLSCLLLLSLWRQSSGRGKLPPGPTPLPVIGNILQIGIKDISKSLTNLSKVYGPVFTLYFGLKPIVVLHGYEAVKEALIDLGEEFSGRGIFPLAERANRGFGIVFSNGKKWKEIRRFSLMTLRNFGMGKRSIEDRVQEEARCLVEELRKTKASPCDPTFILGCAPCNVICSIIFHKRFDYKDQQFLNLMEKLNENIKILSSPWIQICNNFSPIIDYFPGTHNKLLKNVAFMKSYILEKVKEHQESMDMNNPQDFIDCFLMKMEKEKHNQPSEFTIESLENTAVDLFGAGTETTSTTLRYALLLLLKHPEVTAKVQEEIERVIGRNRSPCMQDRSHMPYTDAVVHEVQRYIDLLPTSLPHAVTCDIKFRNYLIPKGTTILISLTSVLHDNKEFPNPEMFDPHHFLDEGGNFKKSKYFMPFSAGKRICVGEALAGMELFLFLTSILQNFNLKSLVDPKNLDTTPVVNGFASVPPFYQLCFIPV

CYP3A4 = CYP3A4 (Homo sapiens, UniProt P08684); assay: Cloe Screen Cytochrome P450 Inhibition assay; assay type: in vitro ADME
Chain of CYP3A4 (P08684 2-503): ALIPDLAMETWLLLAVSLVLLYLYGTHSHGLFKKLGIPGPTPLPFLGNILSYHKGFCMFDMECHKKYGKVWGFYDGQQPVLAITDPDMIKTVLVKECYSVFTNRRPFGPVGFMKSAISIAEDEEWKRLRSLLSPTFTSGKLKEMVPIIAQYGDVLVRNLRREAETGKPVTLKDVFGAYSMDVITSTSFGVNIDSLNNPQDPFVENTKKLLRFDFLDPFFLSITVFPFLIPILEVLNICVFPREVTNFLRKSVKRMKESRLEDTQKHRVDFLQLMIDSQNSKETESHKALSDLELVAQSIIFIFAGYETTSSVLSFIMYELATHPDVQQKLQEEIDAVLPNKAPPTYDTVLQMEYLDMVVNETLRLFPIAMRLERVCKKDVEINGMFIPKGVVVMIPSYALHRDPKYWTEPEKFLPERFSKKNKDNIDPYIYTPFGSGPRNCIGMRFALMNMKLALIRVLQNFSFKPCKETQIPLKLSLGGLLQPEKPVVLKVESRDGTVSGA

Caspase 3 = assay: CeeTox apoptosis; assay type: cell-based, rat; conditions: H4IIE cells; for Caspase 3 Activity (Index/Dose): dose: dose at which the index was seen; for Caspase 3 Activity (Index/Dose): index: index of RFU
P-glycoprotein (MDR1) = assay: BBB penetration; assay type: in vitro ADME, canine; conditions: dog, MDCK-MDR1
Procedure, shortened: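 MDCK cells transfected with human MDR1 (P-gp) were grown to a confluent monolayer over 4 days. Test compound was added apically, and A→B transport was followed over 60 min; B→A transport was also measured. Compound on each side was quantified by GC/MS. Papp was calculated for both directions, and efflux ratio = Papp B→A/Papp A→B. High BBB potential: Papp A→B ≥3.0×10⁻⁶ cm/s and efflux <3.0.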

Row | SMILES | MemTox TC50 (H4IIE cells [1]) [µM] | Cell Mass TC50 (H4IIE cells [2]) [µM] | Membrane Lipid Peroxidation (8-Isoprostane (8-ISO)) | MTT TC50 (H4IIE cells [3]) [µM] | ATP TC50 (H4IIE cells [4]) [µM] | TC50 for all general toxicity measures (range over endpoints) (H4IIE cells [5]) [µM] | Total GSH TC50 [6] [µM] | TA98+S9 (S. typhimurium TA989) | TA98−S9 (S. typhimurium TA989) | IC50 (CYP1A2) [µM] | CYP1A2 inhibition classification (CYP1A2) | IC50 (CYP2C19) [µM] | % Control(Compound) (P-glycoprotein (PgP)) [% Control] | IC50 (CYP2D6) [µM] | IC50 (CYP2C9) [µM] | IC50 (CYP3A4) [µM] | Caspase 3 Activity (Index/Dose): dose (Caspase 3) | Caspase 3 Activity (Index/Dose): index (Caspase 3) | Papp A→B at 60 min (P-glycoprotein (MDR1)) [×10⁻⁶ cm/s] | efflux ratio at 60 min (P-glycoprotein (MDR1))
1 | C=C(C)[C@H]1Cc2c(ccc3c2O[C@@H]2COc4cc(OC)c(OC)cc4[C@@H]2C3=O)O1 [ROTENONE, rotenone, reference compound] | 3.88 | 0.09 | 2 (2 = Concentration related increase with maximum values ≥ 15 pg/mL) | 0.19 | 0.05 | 0.05 to 3.88 | 0.03 | – | – | – | – | – | – | – | – | – | – | – | – | –
2 | COc1cc(-c2ccc(O)c(O)c2)nc2ccccc12 [CSMC-12, 4-methoxy-2-(3,4-dihydroxyphenyl)quinoline] | >300 | 208 | 1 (1 = Modest increase with maximum values ≤ 15 pg/mL) | 293 | 223 | – | >300 | Negative (Not mutagenic < 10 μM (NEGATIVE)) | Negative (Not mutagenic < 10 μM (NEGATIVE)) | 3.7 | moderate inhibition | > 10 | 85.9 | > 10 | > 10 | > 10 | – | – | – | –
3 | Cc1ccc2oc(-c3ccc(O)c(O)c3)c(O)c(=O)c2c1 [CSMC-11, 6-methyl-3,3',4'-trihydroxy flavone] | >300 | >300 | 0 | >300 | 52 | – | >300 | Negative (Not mutagenic < 10 μM (NEGATIVE)) | Negative (Not mutagenic < 10 μM (NEGATIVE)) | > 25 | – | > 10 | 80.3 | > 10 | > 10 | > 10 | 300 | 1 (0–200 = 1) | 6.67 | 0.12
4 | COc1cc(-c2oc3cc(C)c(C)cc3c(=O)c2O)ccc1O [CSMC-15, 6,7-dimethyl-3,4'-dihydroxy-3'-methoxyflavone] | >300 | 79 | 0 | 74 | 78 | – | 76 | Negative (Not mutagenic < 10 μM (NEGATIVE)) | Negative (Not mutagenic < 10 μM (NEGATIVE)) | > 25 | – | > 10 | 70.8 | > 10 | > 10 | > 10 | 300 | 1 (0–200 = 1) | 4.08 | 0.4
5 | CC(C)Oc1cc(-c2ccc(O)c(O)c2)nc2ccccc12 [CSMC-17, 4-isopropoxy-2-(3,4-dihydroxyphenyl)quinoline] | >300 | 241 | 0 | 298 | 217 | – | 295 | Negative (Not mutagenic < 10 μM (NEGATIVE)) | Negative (Not mutagenic < 10 μM (NEGATIVE)) | 7.49 | moderate inhibition | > 10 | 80.8 | > 10 | > 10 | > 10 | – | – | – | –
